Laboratory results taken from ChEMBL document CHEMBL4130438, “6,7-Seco-ent-Kauranoids Derived from Oridonin as Potential Anticancer Agents” (J Nat Prod, 2017).
The source made the active and inactive calls. No cut-off for these calls is given here.

Legend:
MCF7 [1] = assay: Antiproliferative activity against human MCF7 cells after 72 hrs by MTT assay; assay type: functional, cell-based; conditions: MCF7, 72 h
Summary of the method: (§1)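 Cells pre-incubated 24 h at 37 °C, 5% CO2 in 96-well plates, then exposed to a range of compound concentrations (DMSO ≤0.25%) for 72 h. Viable cells read by MTT colour at 570 nm. Performed in quadruplicate, repeated three times. IC50 reported as means ± SD, n = 3.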

Bel-7402 [2] = assay: Antiproliferative activity against human Bel7402 cells after 72 hrs by MTT assay; assay type: functional, cell-based; conditions: Bel-7402, 72 h; summary of the method: as §1
MGC-803 = assay: Antiproliferative activity against human MGC803 cells after 72 hrs by MTT assay; assay type: functional, cell-based; conditions: MGC-803, 72 h; summary of the method: as §1
K562 = assay: Antiproliferative activity against human K562 cells after 72 hrs by MTT assay; assay type: functional, cell-based; conditions: K562, 72 h; summary of the method: as §1
MCF7 [3] = assay: Cytotoxicity against human MCF7 cells assessed as decrease in cell viability after 24 hrs by LDH release assay; assay type: functional, cell-based
Summary of the method: (§2)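 MCF-7 and Bel-7402 cells seeded at ~5 × 10^3 per well for 24 h, then exposed to compounds. LDH released into the medium measured with CytoTox-ONE reagent (10 min, ambient temperature) followed by stop solution. Fluorescence read at ex 560/em 590 nm.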

KB 3-1 = assay: Antiproliferative activity against human KB-3-1 cells after 48 hrs by MTT assay; assay type: functional, cell-based
Bel-7402 [4] = assay: Cytotoxicity against human Bel7402 cells assessed as decrease in cell viability after 24 hrs by LDH release assay; assay type: functional, cell-based; summary of the method: as §2
Homo sapiens = species: Homo sapiens; assay: Antiproliferative activity against human KB/CP4 cells after 48 hrs by MTT assay; assay type: functional, cell-based
H22 = assay: Antitumor activity against […] cells xenografted in ICR mouse assessed as inhibition of tumor volume at 20 mg/kg, iv qd administered for 14 consecutive days measured every 2 days relative to control; assay type: functional; conditions: 14 days
Summary of the method: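 Male ICR mice, five weeks old, implanted s.c. in the right flank with 1 × 10^6 H22 cells. After 7 days, randomised into groups of eight. Given i.v. once daily for 14 days, 10 or 20 mg/kg in 10% DMF/2% poloxamer/88% saline; negative controls received 0.9% saline i.v., positive control 20 mg/kg oridonin. Body weight and tumour volume (L × W²/2) recorded every 2 days. Tumours excised and weighed at sacrifice; inhibition (%) = (1 − treated/control mean tumour weight) × 100.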

| SMILES | IC50 (MCF7 [1]) | IC50 (Bel-7402 [2]) | IC50 (MGC-803) | IC50 (K562) | Activity (MCF7 [3]) | Activity (KB 3-1) | Activity (Bel-7402 [4]) | Activity (Homo sapiens) | inhibition in vivo at 20 mg/kg (H22) |
| --- | --- | --- | --- | --- | --- | --- | --- | --- | --- |
| C=C1C(=O)[C@@]23C(=O)OC[C@]4([C@@H](OS(C)(=O)=O)CCC(C)(C)[C@H]4C=O)[C@@H]2CC[C@@H]1[C@H]3O | > 10000 nM | > 10000 nM | > 10000 nM | > 10000 nM | – | – | – | – | – |
| C=C1C(=O)[C@@]23C(=O)OC[C@]4(C=CCC(C)(C)[C@H]4C=O)[C@@H]2CC[C@@H]1[C@H]3OC(=O)c1ccc([N+](=O)[O-])cc1 | 6400 nM | > 10000 nM | 7300 nM | 1000 nM | – | – | – | – | – |
| C=C1C(=O)[C@@]23C(=O)OC[C@]4(C=CCC(C)(C)[C@H]4C=O)[C@@H]2CC[C@@H]1[C@H]3OC(=O)c1ccco1 | 1200 nM | 840 nM | 1300 nM | 780 nM | – | – | – | – | – |
| C=C1C(=O)[C@@]23C(=O)OC[C@]4(C=CCC(C)(C)[C@H]4C=O)[C@@H]2CC[C@@H]1[C@H]3OC(=O)CC | 3400 nM | 7100 nM | 7300 nM | 1200 nM | – | – | – | – | – |
| C=C1C(=O)[C@]23[C@H](O)[C@H]1CC[C@H]2[C@@]12CO[C@@]3(O)[C@@H](O)[C@@H]1C(C)(C)CC[C@@H]2OS(C)(=O)=O | 3900 nM | 2700 nM | 3900 nM | 3200 nM | – | – | – | – | – |
| C=C1C(=O)[C@@]23C(=O)OC[C@]4(C=CCC(C)(C)[C@H]4C=O)[C@@H]2CC[C@@H]1[C@H]3OC(=O)/C=C/c1ccccc1 | 1500 nM | 1500 nM | 950 nM | 1300 nM | – | – | – | – | – |
| C=C1C(=O)[C@@]23C(=O)OC[C@]4(C=CCC(C)(C)[C@H]4C=O)[C@@H]2CC[C@@H]1[C@H]3O | 6400 nM | 2500 nM | 3000 nM | 4200 nM | inactive | Active | inactive | Active | – |
| C=C1C(=O)[C@@]23C(=O)OC[C@]4([C@@H](OS(C)(=O)=O)CCC(C)(C)[C@H]4C=O)[C@@H]2CC[C@@H]1[C@H]3OC(=O)CCCC | 3700 nM | 2200 nM | 3200 nM | 4500 nM | – | – | – | – | – |
| C=C1C(=O)[C@@]23C(=O)OC[C@]4(C=CCC(C)(C)[C@H]4C=O)[C@@H]2CC[C@@H]1[C@H]3OC(C)=O | 1000 nM | 570 nM | 950 nM | 630 nM | – | – | – | – | – |
| C=C1C(=O)[C@@]23C(=O)OC[C@]4([C@@H](OS(C)(=O)=O)CCC(C)(C)[C@H]4C=O)[C@@H]2CC[C@@H]1[C@H]3OC(=O)c1ccc(F)cc1 | 5500 nM | 3100 nM | 4500 nM | 6200 nM | – | – | – | – | – |
| C=C1C(=O)[C@@]23C(=O)OC[C@]4([C@@H]5O[C@@H]5CC(C)(C)[C@H]4C=O)[C@@H]2CC[C@@H]1[C@H]3O | > 10000 nM | 4600 nM | > 10000 nM | > 10000 nM | – | – | – | – | – |
| C=C1C(=O)[C@@]23C(=O)OC[C@]4([C@@H](OS(C)(=O)=O)CCC(C)(C)[C@H]4C=O)[C@@H]2CC[C@@H]1[C@H]3OC(=O)c1ccco1 | 2900 nM | 1100 nM | 3400 nM | 1700 nM | – | – | – | – | – |
| C=C1C(=O)[C@@]23C(=O)OC[C@]4(C=CCC(C)(C)[C@H]4C=O)[C@@H]2CC[C@@H]1[C@H]3OC(=O)/C=C/c1cccc([N+](=O)[O-])c1 | 2200 nM | 5100 nM | 2900 nM | 1400 nM | – | – | – | – | – |
| C=C1C(=O)[C@@]23C(=O)OC[C@]4(C=CCC(C)(C)[C@H]4C=O)[C@@H]2CC[C@@H]1[C@H]3OS(C)(=O)=O | 2000 nM | 1300 nM | 2800 nM | 1900 nM | – | – | – | – | – |
| C=C1C(=O)[C@@]23C(=O)OC[C@]4(C=CCC(C)(C)[C@H]4C=O)[C@@H]2CC[C@@H]1[C@H]3OC(=O)c1cccc(C)c1 | 1100 nM | 3600 nM | 2400 nM | 550 nM | – | – | – | – | – |
| C=C1C(=O)[C@@]23C(=O)OC[C@]4(C=CCC(C)(C)[C@H]4C=O)[C@@H]2CC[C@@H]1[C@H]3OC(=O)CCCC | 3300 nM | 2200 nM | 4300 nM | 5500 nM | – | – | – | – | – |
| C=C1C(=O)[C@@]23C(=O)OC[C@]4(C=CCC(C)(C)[C@H]4C=O)[C@@H]2CC[C@@H]1[C@H]3OC(=O)c1cnccn1 | 3500 nM | 1300 nM | 2800 nM | 2900 nM | – | – | – | – | – |
| C=C1C(=O)[C@@]23C(=O)OC[C@]4([C@@H](OS(C)(=O)=O)CCC(C)(C)[C@H]4C=O)[C@@H]2CC[C@@H]1[C@H]3OS(C)(=O)=O | 9500 nM | 3800 nM | 8800 nM | 1200 nM | – | – | – | – | – |
| C=C1C(=O)[C@]23[C@H](O)[C@H]1CC[C@H]2[C@@]12CO[C@]3(O)[C@@H](O)[C@@H]1C(C)(C)CC[C@@H]2O [ORIDONIN] | 9100 nM | > 10000 nM | 4500 nM | 5100 nM | – | – | – | – | 51.2% |
